How the values were obtained:
MT4 [1] = assay: Concentration required to reduce HIV-1-induced cytopathic effect in MT-4 cells; format: functional, cell-based; conditions: Homo sapiens
In short: (§1)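 MT-4 cells infected with HIV-1. The read-out is protection against virus-induced cytopathic effect. EC50 is the concentration giving a 50% reduction of the cytopathic effect. Uninfected MT-4 cytotoxicity was run in parallel.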

MT4 [2] = assay: Ratio of CC50 to that of EC50; format: functional, Homo sapiens
In short: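 Selectivity index is calculated as CC50/EC50. Both values come from the parallel MT-4 assays: cell viability for CC50 and protection from HIV-1-induced cytopathic effect for EC50.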

MT4 [3] = assay: Cytotoxic concentration required to reduce MT-4 cell viability; format: functional; conditions: Homo sapiens
In short: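 Viability of MT-4 cells was measured with compound alone, in parallel with the HIV-1 cytopathic-effect assay. CC50 is the concentration reducing MT-4 cell viability by 50%.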

[4] = biological target: Human immunodeficiency virus type 1 reverse transcriptase (Human immunodeficiency virus 1, UniProt Q72547); assay: Concentration required to inhibit in vitro RNA-dependent DNA polymerase activity of reverse transcriptase
In short: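 Recombinant HIV-1 RT. RNA-dependent DNA polymerase activity was measured in vitro. IC50 is the concentration inhibiting this polymerase activity by 50%.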

MT4 [5] = assay: Concentration required to reduce HIV-1-induced cytopathic effect in MT-4 cells; NA = not active; format: functional, cell-based, Homo sapiens; in short: as §1
CCRF-CEM [6] = assay: Concentration required to protect CEM cells against Mutant E138K Strain; format: functional, cell-based; conditions: Homo sapiens
In short: (§2)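 CEM cell cultures were infected with mutant HIV-1 strains, each carrying a single NNRTI-resistance mutation in RT. EC50 is the concentration protecting CEM cells against HIV-induced cytopathogenicity by 50%.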

CCRF-CEM [7] = assay: Concentration required to protect CEM cells against Mutant K103N Strain; format: functional, cell-based; conditions: Homo sapiens; in short: as §2
CCRF-CEM [8] = assay: Concentration required to protect CEM cells against Mutant Y181C Strain; format: functional, cell-based; conditions: Homo sapiens; in short: as §2
MT4 [9] = assay: Compound was tested for inhibition of the cytopathic effects of HIV-1 (IIIB) in MT-4 cells; format: functional, cell-based; conditions: Homo sapiens
In short: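 HIV-1-induced cytopathic effect measured in MT-4 cell cultures. EC50 is the concentration reducing the cytopathic effect by 50%. Cytotoxicity in MT-4 cells was run in parallel.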

CCRF-CEM [10] = assay: Concentration required to protect CEM cells against Mutant Y188H Strain; format: functional, cell-based; conditions: Homo sapiens; in short: as §2
CCRF-CEM [11] = assay: Concentration required to protect CEM cells against Mutant L100I Strain; format: functional, cell-based; conditions: Homo sapiens; in short: as §2

Structure (SMILES) | EC50 (MT4 [1]) [µM] | Ratio (MT4 [2]) | CC50 (MT4 [3]) [µM] | IC50 [4] [µM] | EC50 (MT4 [5]) | EC50 (CCRF-CEM [6]) [µM] | EC50 (CCRF-CEM [7]) [µM] | EC50 (CCRF-CEM [8]) [µM] | EC50 (MT4 [9]) [µM] | EC50 (CCRF-CEM [10]) [µM] | EC50 (CCRF-CEM [11]) [µM]
Oc1nc2cc(Cl)ccc2n1Cc1c(F)cccc1F | 29.6 | >14 | > 424 | 60 |  |  |  |  |  |  | 
O=c1oc2ccc(Cl)cc2n1Cc1c(F)cccc1F | 3.72 | >91 | > 382 | 20 |  |  |  |  |  |  | 
CC(C)c1ccc(Cn2c(O)nc3ccc(Cl)cc32)cc1 | 2.83 | >147 | > 415 | 16.2 |  |  |  |  |  |  | 
Oc1nc2ccc(Cl)cc2n1Cc1c(Cl)cccc1Cl | 3.79 | 83 | 315 | 7.5 |  |  |  |  |  |  | 
Oc1nc2ccc(Cl)cc2n1Cc1cccc2ccccc12 | 0.87 | 57 | 50 | 12.7 |  |  |  |  |  |  | 
Oc1nc2ccc(Cl)cc2n1CC1CCCCC1 |  |  | 9.5 | 50 | Not Active |  |  |  |  |  | 
Oc1nc2ccc(Cl)cc2n1Cc1ccc2ccccc2c1 | 6.35 | >64 | > 405 | 5.2 |  |  |  |  |  |  | 
O=c1[nH]c2ccc(Cl)cc2n1Cc1c(F)cccc1F | 0.24 | >1766 | > 424 | 2.86 |  | 2.9 | > 20 | > 20 | 0.24 | > 20 | 2
Fc1cccc(F)c1C1SCc2nc3ccccc3n21 (configuration not stated) [THIAZOLOBENZIMIDAZOLE] | 1.1 | 45 | 50 | 24.6 |  | 1.73 | 15.6 | 13.8 | 1.39 | 4.16 | 3.12

Reference: ChEMBL document CHEMBL1144429, “Computational strategies in discovering novel non-nucleoside inhibitors of HIV-1 RT” (J Med Chem, 2005)
